High-throughput results as filed in PubChem.
Compounds with a hit are over-represented: about 3.8% of the library has one in this group of screens.
KCNQ1 inh: inhibitors of human KCNQ1 potassium channel; P51787; hit rate 1.3% among 310,000; B-score at 10 µM; CHO-K1 KCNQ1, FluxOR thallium flux fluorescence; hits give high values;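 active = compounds whose thallium flux B-score, printed positive for inhibition, exceeds three library SD while starting fluorescence stays within three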;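 also: channel opened by potassium depolarization with thallium stimulus after 20 min compound exposure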
KCNQ1 pot: potentiates or activates the human KCNQ1 potassium channel; CHO-K1 KCNQ1, thallium flux FluxOR fluorescence; hits give high values; B-score at 10 µM; hit rate 0.35% among 310,000; AID 2648;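 active = fluorescence ratio B-score, a plate-corrected score, at least three library SD, with initial intensity B-score within 5 SD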
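System: CHO-K1 cells stably expressing KCNQ1 / Medium: assay buffer for compound exposure, DMSO matched across wells / Reagent: thallium- and potassium-containing depolarizing buffer / Compound: one concentration, matched DMSO / Incubation: 20 min compound pretreatment at room temperature / Measured by: kinetic FluxOR fluorescence, 10 s baseline plus 110 s post-stimulus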
hERG protect: hERG (human) protection from proarrhythmic block; Q12809; CHO-hERG, FluxOR thallium flux, dofetilide IC70 present; activation (rescue from dofetilide block), less the hit threshold, % at 10 µM; hit rate 0.51% among 310,000; AID 1511;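 active = activation above the mean of controls blocked by dofetilide plus 5 SD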;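 also: thallium influx through hERG after potassium depolarization seen as dye fluorescence rise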
KCNK9 block: inhibitors of human KCNK9 two-pore domain potassium channel. HEK293 KCNK9, FluxOR thallium flux fluorescence; hits give low values. Q9NPC2. AID 488922. B-score at 10 µM. hit rate 1.2% among 310,000;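 active = ratio B-score over 3 SD below the library mean, with starting fluorescence within 5 SD of its mean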;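 also: negative B-score means less thallium flux so channel inhibition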
KCNK3 inh: human KCNK3 channel inhibition, primary screen | AID 602410 | hit rate 0.84% among 340,000 | O14649 | CHO-KCNK3 thallium flux, FluxOR fluorescence; hits give low values | B-score at 10 µM;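 active = B-score under library mean minus 4 SD, starting fluorescence ratio at most library mean plus 5 SD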;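 also: more negative B-score means stronger inhibition of thallium flux through KCNK3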
Kir21 block: Kir2.1 (mouse) channel inhibition | hit rate 0.85% among 310,000 | B-score at 10 µM | HEK293-Kir2.1, FluxOR thallium flux fluorescence; hits give low values | P35561;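 active = fluorescence ratio B-score at or below minus 3 SD of library scores, with starting-brightness B-score within 2 SD, cut at about -4.2 in these data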;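 also: channel flux triggered by added potassium and thallium sulfate stimulus; B-score of peak minus minimum fluorescence over baseline after thallium stimulus; more negative B-score means stronger Kir2.1 block with less thallium influx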
Hits are given with their value; i = inactive; nt = not tested or not shown.

SMILES | KCNQ1 inh | KCNQ1 pot | hERG protect | KCNK9 block | KCNK3 inh | Kir21 block
c1ccc(CNc2c3c(nc4ccccc24)CCC3)cc1 | i | i | i | i | i | -6.57
COc1ccccc1OCC(=O)Nc1ccc(Cl)cc1C(=O)c1ccccc1 | i | i | i | i | i | i
O=P(Nc1ccccc1)(Oc1ccccc1)Oc1ccccc1 | i | i | i | i | i | i
Cc1cc(OCC(=O)NCc2ccncc2)c2c3c(c(=O)oc2c1)CCCC3 | i | i | i | i | i | i
COc1ccc(CCNCc2c(OC)ccc3ccccc23)cc1 | i | i | i | i | i | -10.9
CCc1ccc(N2C(=O)NC(=O)C(CCc3ccncc3)(CCc3ccncc3)C2=O)cc1 | i | i | i | i | i | i
Cc1ccc(S(=O)(=O)NC(Cc2cnc[nH]2)C(=O)O)cc1 (stereo not given) | i | i | 10.4 | i | i | i
COc1cc2c(ccc3c4cc(OC)c(OC)cc4c[n+](C)c23)cc1O | nt | nt | nt | nt | i | nt
Cc1cccc(OP(=O)(Nc2ccc(F)cc2)Oc2cccc(C)c2)c1 | 8 | i | i | i | i | i
COc1ccc(NP(=O)(Oc2cccc(C)c2)Oc2cccc(C)c2)cc1OC | i | i | i | i | i | i
C[C@H]1CC2C3CC=C4C[C@@H](O)CC[C@]4(C)C3CC[C@]2(C)[C@H]1O (stereo not given in full) | nt | nt | nt | nt | i | nt
CC(NS(=O)(=O)OCC(Cl)(Cl)Cl)c1ccccc1 (stereo not given) | i | i | i | i | i | -5.65
COc1ccc(NP(=O)(Oc2ccc(Cl)cc2)Oc2ccc(Cl)cc2)cc1OC | i | i | i | -7.05 | i | i
CCOC(=O)c1c(NS(=O)(=O)c2ccccc2)n(CCCOC)c2nc3ccccc3nc12 | i | i | 8.4 | i | i | i
COCCN1C(=O)/C(=C/c2c(OC)cc(OC)cc2OC)C(=O)N(c2ccccc2)C1=O | i | i | i | i | i | i
Oc1ccc(CC2(N3CCCC3)CCCCC2)cc1 | i | i | 7.7 | i | i | i
COC1CCCCC1NCCc1ccccc1 (stereo not given) | i | i | 5.0 | i | i | i
COC(=O)C1=C(c2ccc(-c3ccccc3)c(F)c2)C[C@@H]2CC[C@H]1N2C(=O)NC1Cc2ccccc2C1 | nt | nt | nt | nt | i | nt
C[C@]12CC[C@H](O)C[C@@H]1CC[C@@H]1[C@@H]2CC[C@]2(C)C(=O)CC[C@@H]12 | i | i | i | i | i | i
C[C@H](N)CN1CCc2ccc(Br)cc21 | i | i | i | i | i | i
COc1ccc(CCNCc2ccccc2)cc1 | i | i | i | i | i | i
CN1c2ccc([N+](=O)[O-])cc2CC2(C(=O)NC(=O)N(c3ccc(Br)cc3)C2=O)C1c1ccccc1 (stereo not given) | 6 | i | i | i | i | i
C[C@]1(O)CC[C@H]2[C@@H]3CCC4=CC(=O)CC[C@]4(C)[C@@]3(F)[C@@H](O)C[C@@]21C | nt | nt | nt | nt | -9.75 | nt
O=C(Cc1ccc(Cl)c(Cl)c1)NCC1(N2CCOCC2)CCCCC1 | i | i | i | i | i | i
Cc1cc([N+](=O)[O-])c(Cl)cc1NC(=O)C(C)C | i | i | i | i | i | i
SMILES | KCNQ1 inh | KCNQ1 pot | hERG protect | KCNK9 block | KCNK3 inh | Kir21 block
CCOc1ccccc1OCC(=O)Nc1ccc(Cl)cc1C(=O)c1ccccc1 | 6 | i | i | i | i | i
O=C(Nc1cccc(C(F)(F)F)c1)OC1CN2CCC1CC2 (stereo not given) | i | i | i | i | i | i
N#CCCn1cc(C(=O)Nc2ccccc2Cl)c(-c2ccc(F)cc2)n1 | i | i | 8.2 | i | i | i
O=c1cccc2n1CC1CNC[C@H]2C1 | nt | nt | nt | nt | i | nt
CC1(C)C[C@H]2C=C(C=O)[C@]3(C=O)C[C@]3(C)[C@H]2C1 | i | 21 | i | i | i | -8.19
COc1cccc(OP(=O)(Nc2ccccc2)Oc2cccc(OC)c2)c1 | i | i | i | i | -9.14 | i
CN1CC(C(=O)c2cccc(C(F)(F)F)c2)C(c2ccc(Cl)cc2)C1 (stereo not given) | i | i | i | i | i | -6.76
COc1ccc(Cc2nccc3cc(OC)c(OC)cc23)cc1OC | i | i | i | i | i | -8.28
CCn1cc(C(=O)O)c(=O)c2ccc(C)nc21 | i | i | i | i | i | i
O=S(=O)(NC1CCCCC1)OCC(Cl)(Cl)Cl | i | i | i | i | i | i
CN1CCN(c2nc(N)c(Br)c(Cl)n2)CC1 | i | i | i | i | i | i
COC(=O)c1cncn1C(C)c1ccccc1 (stereo not given) | i | i | i | i | i | i
C=C1C(=O)O[C@@H]2C[C@@H](C)[C@@H]3C=CC(=O)[C@@]3(C)[C@@H](OC(=O)CC(=O)O[C@H]3[C@@H]4C(=C)C(=O)O[C@@H]4C[C@@H](C)[C@@H]4C=CC(=O)[C@]43C)[C@H]12 | i | i | i | i | i | -4.65
Cc1cccc(OP(=O)(Nc2cccnc2)Oc2cccc(C)c2)c1 | i | i | i | i | i | i
CN(C)c1ccc(/C=C/[N+](=O)[O-])cc1 | 12 | i | i | i | i | -6.27
COc1ccc(CCNC2CCCCCC2)cc1 | i | i | i | i | i | i
Cc1ccccc1NC1(C#N)CCCCC1 | i | i | i | i | i | i
Clc1ccc(CSC(Cn2ccnc2)c2ccc(Cl)cc2Cl)cc1 (stereo not given) | 6 | i | i | i | i | i
CC(C)N1OC2CC1c1nc3ccccc3n1C2 (stereo not given) | i | i | i | i | i | i
CNCC(O)c1cc(OCc2ccccc2)c(OCc2ccccc2)cc1F (stereo not given) | i | i | i | i | i | -6.01
Cc1ccc(OP(=O)(Nc2cccc(C)c2)Oc2ccc(C)cc2)cc1 | 6 | i | i | i | i | i
O=C(O)C(Cc1cnc[nH]1)NS(=O)(=O)c1ccc(Cl)cc1 (stereo not given) | i | i | i | i | i | i
CNc1cc(Cl)c2nonc2c1[N+](=O)[O-] | 10 | i | i | i | i | -6.57
COc1ccc(N2C(=O)NC(=O)C(CCc3ccncc3)(CCc3ccncc3)C2=O)cc1 | i | i | 4.6 | i | i | i
OC(c1cccc(Cl)c1)(c1cccc(Cl)c1)C1CN2CCC1CC2 (stereo not given) | i | i | i | i | i | -4.65
O=C1NC(=O)C2(Cc3ccccc3N3CCCC32)C(=O)N1c1ccccc1 (stereo not given) | i | i | i | i | i | i
